≈ marks a conversion by molar mass, not a printed value.
Experiments:
[1] = biological target: T1, Enoyl-(Acyl-carrier-protein) reductase (Streptococcus pneumoniae, UniProt Q9FBC5); test: Inhibition of Streptococcus pneumoniae FabK
T1 sequence (Q9FBC5 whole entry): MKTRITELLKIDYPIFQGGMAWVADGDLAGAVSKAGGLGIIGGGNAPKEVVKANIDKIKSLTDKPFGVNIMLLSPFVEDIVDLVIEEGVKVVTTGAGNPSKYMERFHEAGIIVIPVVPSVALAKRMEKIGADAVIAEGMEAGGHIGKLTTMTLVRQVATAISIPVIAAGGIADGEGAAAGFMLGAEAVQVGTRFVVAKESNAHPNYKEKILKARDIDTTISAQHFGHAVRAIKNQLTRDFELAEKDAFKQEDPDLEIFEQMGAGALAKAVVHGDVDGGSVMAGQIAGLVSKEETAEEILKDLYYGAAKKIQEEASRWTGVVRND
Outline: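 C-terminal His-tagged FabK from S. pneumoniae R6, expressed in E. coli BL21(DE3) with 1 mM IPTG, Ni-NTA purified, used at 2 µg/mL. Buffer 100 mM MES pH 7.0, 100 mM NH4Cl, 0.2 mM crotonoyl-CoA, 0.4 mM NADH; enzyme-initiated. Absorbance at 340 nm read for 10 min at room temperature; IC50 = concentration giving 50% activity reduction.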

K562 = test: Cytotoxicity against human K562 cells; type: functional, cell-based
[2] = Inhibition of Escherichia coli FabI
Outline: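 His-tagged E. coli FabI (gene from E. coli DH5α, expressed in E. coli TOP10 with arabinose induction, Ni-NTA purified) at 50 µg/mL in 100 mM sodium phosphate pH 7.4 with 0.25 mM crotonoyl-CoA and 0.4 mM NADH. Reaction started by enzyme addition; NADH consumption followed at 340 nm for 10 min at room temperature; IC50 = concentration halving activity.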

Staphylococcus aureus = test: Antibacterial activity against Staphylococcus aureus ATCC 29213; type: functional
Outline: (§1)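 Broth microdilution per NCCLS M7-A6; MIC taken as lowest concentration preventing visible growth. Strains: S. aureus ATCC29213 and S. pneumoniae KU197 (PRSP).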

Streptococcus pneumoniae = test: Antibacterial activity against Streptococcus pneumoniae KU197; type: functional; outline: as §1

Structure (SMILES) | IC50 [1] | IC50 [2] | MIC (Staphylococcus aureus) | MIC (Streptococcus pneumoniae) | IC50 (K562)
O=C([O-])COc1ccc(-c2cnc(CNC(=O)Nc3ncc(Sc4ccccn4)s3)[nH]2)cc1.[Na+] | 34 nM | > 32000 nM | – | > 32 µg/mL | –
Cc1c(Cc2c(Cl)cccc2Cl)c(=O)ccn1Cc1ccc(-c2c[nH]c(CNC(=O)Nc3ncc(Br)s3)n2)cc1 | 11000 nM | 820 nM | > 32 µg/mL | > 32 µg/mL | > 69000 nM
Cc1c(Cc2c(Cl)cccc2Cl)c(=O)ccn1CCc1ccc(-c2c[nH]c(CNC(=O)Nc3ncc[nH]3)n2)cc1 | > 32000 nM | 930 nM | > 32 µg/mL | > 32 µg/mL | > 69000 nM
O=C(NCc1ncc(-c2ccccc2)[nH]1)Nc1ncc(Sc2ccccn2)s1 | 42 nM | > 32000 nM | – | 2 µg/mL (≈ 4.9 µM) | –
O=C(NCc1ncc(-c2ccc(Br)cc2)[nH]1)Nc1ncc(Sc2ccccn2)s1 | 2.4 nM | > 32000 nM | – | 0.25 µg/mL (≈ 0.513 µM) | –
CS(=O)(=O)c1ccc2nc(NC(=O)NCc3nc(-c4ccccc4)c[nH]3)sc2c1 | – | > 32000 nM | > 64 µg/mL | – | –
O=C(NCc1ncc(-c2cccc(Br)c2)[nH]1)Nc1ncc(Sc2ccccn2)s1 | 5.3 nM | > 32000 nM | – | 16 µg/mL (≈ 32.8 µM) | –
Cc1c(Cc2c(Cl)cccc2Cl)c(=O)ccn1/C=C/c1ccc(-c2c[nH]c(CNC(=O)Nc3ncc(Br)s3)n2)cc1 | > 30000 nM | > 32000 nM | – | – | > 69000 nM
Oc1cc(Cl)ccc1Oc1ccc(Cl)cc1Cl [TRICLOSAN] | > 32000 nM | 900 nM | 0.063 µg/mL (≈ 0.218 µM) | – | –

Stronger by IC50 [2], values ahead:

IC50 [1] | IC50 [2] | MIC (Staphylococcus aureus) | MIC (Streptococcus pneumoniae) | Structure (SMILES) | IC50 (K562)
9.4 nM | 310 nM | > 32 µg/mL | 1 µg/mL (≈ 1.49 µM) | Cc1c(Cc2c(Cl)cccc2Cl)c(=O)ccn1CCc1ccc(-c2c[nH]c(CNC(=O)Nc3ncc(S(C)(=O)=O)s3)n2)cc1 | > 69000 nM
9000 nM | 290 nM | > 32 µg/mL | > 32 µg/mL | Cc1c(Cc2c(Cl)cccc2Cl)c(=O)ccn1C/C=C/c1ccc(-c2c[nH]c(CNC(=O)Nc3ncc(Br)s3)n2)cc1 | > 69000 nM
16 nM | 560 nM | > 32 µg/mL | 2 µg/mL (≈ 2.85 µM) | Cc1c(Cc2c(Cl)cccc2Cl)c(=O)ccn1CCc1ccc(-c2c[nH]c(CNC(=O)Nc3ncc(Sc4ccccn4)s3)n2)cc1 | > 69000 nM
> 32000 nM | 200 nM | 0.063 µg/mL (≈ 0.175 µM) | > 32 µg/mL | Cn1cc(CNC(=O)/C=C/c2cnc3c(c2)CCC(=O)N3)c2ccccc21 | –
4.5 nM | 380 nM | > 32 µg/mL | 0.5 µg/mL (≈ 0.693 µM) | Cc1c(Cc2c(Cl)cccc2Cl)c(=O)ccn1CCc1ccc(-c2c[nH]c(CNC(=O)Nc3nc4ccc(S(C)(=O)=O)cc4s3)n2)cc1 | > 69000 nM
6600 nM | 340 nM | > 32 µg/mL | > 32 µg/mL | Cc1c(Cc2c(Cl)cccc2Cl)c(=O)ccn1CCCc1ccc(-c2c[nH]c(CNC(=O)Nc3ncc(Br)s3)n2)cc1 | > 69000 nM
29 nM | 570 nM | > 32 µg/mL | 8 µg/mL (≈ 11.9 µM) | Cc1c(Cc2c(Cl)cccc2Cl)c(=O)ccn1CCc1ccc(-c2c[nH]c(CNC(=O)Nc3ncc(Br)s3)n2)cc1 | > 69000 nM

From ChEMBL document CHEMBL1148781, “Phenylimidazole derivatives of 4-pyridone as dual inhibitors of bacterial enoyl-acyl carrier protein reductases FabI and FabK” (J Med Chem, 2007)
